From ChEMBL document CHEMBL1124510, “(+/-)-7-chloro-8-hydroxy-1-(4'-[125I]iodophenyl)-3-methyl-2,3,4,5- tetrahydro-1H-3-benzazepine: a potential CNS D-1 dopamine receptor imaging agent” (J Med Chem, 1989)
One block for each compound: values may come before it.

Columns and labels:
Rattus norvegicus [1] = test: In vivo biodistribution in rats after an intravenous injection at 15 min was determined in brain; Expressed as percent dose/organ; type: ADME, organism-based; conditions: 0.25 h
Procedure, shortened: (§1)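 [125I]FISCH in 0.2 mL saline was injected into the femoral vein of male Sprague-Dawley rats (225-300 g) under halothane. Rats were killed by cardiac excision at set times. Organs were weighed and gamma-counted against diluted aliquots of the dose. Blood and muscle totals assume 7% and 40% of body weight. Results are averages of six rats ± SD.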

Rattus norvegicus [2] = test: In vivo biodistribution in rats after an intravenous injection at 15 min was determined in muscle; Expressed as percent dose/organ; type: ADME, organism-based, Muscle tissue; conditions: 0.25 h; procedure, shortened: as §1
Rattus norvegicus [3] = test: In vivo biodistribution in rats after an intravenous injection at 60 min was determined in brain; Expressed as percent dose/organ; type: ADME, organism-based; conditions: 1 h; procedure, shortened: as §1
Rattus norvegicus [4] = test: In vivo biodistribution in rats after an intravenous injection at 60 min was determined in blood; Expressed as percent dose/organ; type: ADME, organism-based; conditions: 1 h; procedure, shortened: as §1
Rattus norvegicus [5] = test: In vivo biodistribution in rats after an intravenous injection at 2 min was determined in spleen; Expressed as percent dose/organ; type: ADME, organism-based; procedure, shortened: as §1
Rattus norvegicus [6] = test: In vivo biodistribution in rats after an intravenous injection at 60 min was determined in liver; Expressed as percent dose/organ; type: ADME, organism-based; conditions: 1 h; procedure, shortened: as §1
Rattus norvegicus [7] = test: In vivo biodistribution in rats after an intravenous injection at 2 min was determined in liver; Expressed as percent dose/organ; type: ADME, organism-based; procedure, shortened: as §1
Rattus norvegicus [8] = test: In vivo biodistribution in rats after an intravenous injection at 15 min was determined in blood; Expressed as percent dose/organ; type: ADME, organism-based; conditions: 0.25 h; procedure, shortened: as §1
Rattus norvegicus [9] = test: In vivo biodistribution in rats after an intravenous injection at 60 min was determined in muscle; Expressed as percent dose/organ; type: ADME, organism-based, Muscle tissue; conditions: 1 h; procedure, shortened: as §1
Rattus norvegicus [10] = test: In vivo biodistribution in rats after an intravenous injection at 2 min was determined in brain; Expressed as percent dose/organ; type: ADME, organism-based; procedure, shortened: as §1
D(1A) dopamine receptor [11] = target: T1, D(1A) dopamine receptor (Rattus norvegicus, UniProt P18901); test: In vitro binding affinity to the rat striatal homogenate
T1 sequence (P18901 whole entry): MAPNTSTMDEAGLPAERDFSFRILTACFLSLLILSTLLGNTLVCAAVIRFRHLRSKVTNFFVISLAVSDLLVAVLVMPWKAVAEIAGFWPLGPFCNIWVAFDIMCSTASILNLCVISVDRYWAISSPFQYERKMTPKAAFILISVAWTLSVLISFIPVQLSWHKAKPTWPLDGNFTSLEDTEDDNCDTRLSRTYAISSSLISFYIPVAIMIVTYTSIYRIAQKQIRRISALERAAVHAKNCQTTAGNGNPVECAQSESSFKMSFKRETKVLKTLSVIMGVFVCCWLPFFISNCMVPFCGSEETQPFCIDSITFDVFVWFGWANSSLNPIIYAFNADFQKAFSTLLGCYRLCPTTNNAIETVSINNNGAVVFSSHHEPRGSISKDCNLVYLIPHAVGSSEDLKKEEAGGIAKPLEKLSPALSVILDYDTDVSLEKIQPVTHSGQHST
Procedure, shortened: (§2)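 Saturation binding of [125I]FISCH to male Sprague-Dawley rat (200-250 g) striatal membranes. Tissue homogenized in ice-cold 50 mM Tris-HCl pH 7.4, pelleted twice at 20000g. Assay buffer 50 mM Tris pH 7.4, 120 mM NaCl, 5 mM KCl, 2 mM CaCl2, 1 mM MgCl2, with 40-60 μg protein. Incubated 20 min at 37 °C with stirring, then filtered through protamine-treated GF/B filters. Specific binding gives […].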

Rattus norvegicus [12] = species on record: Rattus norvegicus; test: Selectivity ratio for biodistribution in brain and blood of rats after 60 minutes; Expressed as percent dose/gram ratio; type: ADME, organism-based; conditions: 1 h
Procedure, shortened: (§3)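 After femoral iv injection of [125I]FISCH in saline into halothane-anesthetized male Sprague-Dawley rats, tissues were weighed and gamma-counted. Percent dose/gram was calculated against the diluted injected dose, and the ratio was taken from the percent dose/gram values.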

Rattus norvegicus [13] = test: In vivo biodistribution in rats after an intravenous injection at 15 min was determined in liver; Expressed as percent dose/organ; type: ADME, organism-based; conditions: 0.25 h; procedure, shortened: as §1
Rattus norvegicus [14] = test: In vivo biodistribution in rats after an intravenous injection at 60 min was determined in skin; Expressed as percent dose/organ; type: ADME, organism-based; conditions: 1 h; procedure, shortened: as §1
Rattus norvegicus [15] = test: In vivo biodistribution in rats after an intravenous injection at 15 min was determined in lung; Expressed as percent dose/organ; type: ADME, organism-based; conditions: 0.25 h; procedure, shortened: as §1
Rattus norvegicus [16] = test: In vivo biodistribution in rats after an intravenous injection at 2 min was determined in thyroid; Expressed as percent dose/organ; type: ADME, organism-based, Thyroid gland; procedure, shortened: as §1
Rattus norvegicus [17] = test: In vivo biodistribution in rats after an intravenous injection at 15 min was determined in skin; Expressed as percent dose/organ; type: ADME, organism-based; conditions: 0.25 h; procedure, shortened: as §1
Rattus norvegicus [18] = test: In vivo biodistribution in rats after an intravenous injection at 15 min was determined in thyroid; Expressed as percent dose/organ; type: ADME, organism-based, Thyroid gland; conditions: 0.25 h; procedure, shortened: as §1
Rattus norvegicus [19] = test: In vivo biodistribution in rats after an intravenous injection at 2 min was determined in muscle; Expressed as percent dose/organ; type: ADME, organism-based, Muscle tissue; procedure, shortened: as §1
Rattus norvegicus [20] = test: In vivo biodistribution in rats after an intravenous injection at 15 min was determined in heart; Expressed as percent dose/organ; type: ADME, organism-based; conditions: 0.25 h; procedure, shortened: as §1
Rattus norvegicus [21] = species on record: Rattus norvegicus; test: Selectivity ratio for biodistribution in brain and blood of rats after 15 minutes; Expressed as percent dose/gram ratio; type: ADME, organism-based; conditions: 0.25 h; procedure, shortened: as §3
Rattus norvegicus [22] = test: In vivo biodistribution in rats after an intravenous injection at 2 min was determined in lung; Expressed as percent dose/organ; type: ADME, organism-based; procedure, shortened: as §1
Rattus norvegicus [23] = test: In vivo biodistribution in rats after an intravenous injection at 2 min was determined in heart; Expressed as percent dose/organ; type: ADME, organism-based; procedure, shortened: as §1
Rattus norvegicus [24] = test: In vivo biodistribution in rats after an intravenous injection at 60 min was determined in kidney; Expressed as percent dose/organ; type: ADME, organism-based; conditions: 1 h; procedure, shortened: as §1
Rattus norvegicus [25] = test: In vivo biodistribution in rats after an intravenous injection at 2 min was determined in blood; Expressed as percent dose/organ; type: ADME, organism-based; procedure, shortened: as §1
Rattus norvegicus [26] = test: In vivo biodistribution in rats after an intravenous injection at 2 min was determined in skin; Expressed as percent dose/organ; type: ADME, organism-based; procedure, shortened: as §1
Rattus norvegicus [27] = species on record: Rattus norvegicus; test: Selectivity ratio for biodistribution in brain and blood of rats after 2 minutes; Expressed as percent dose/gram ratio; type: ADME, organism-based; procedure, shortened: as §3
Rattus norvegicus [28] = test: In vivo biodistribution in rats after an intravenous injection at 60 min was determined in lung; Expressed as percent dose/organ; type: ADME, organism-based; conditions: 1 h; procedure, shortened: as §1
Rattus norvegicus [29] = test: In vivo biodistribution in rats after an intravenous injection at 60 min was determined in spleen; Expressed as percent dose/organ; type: ADME, organism-based; conditions: 1 h; procedure, shortened: as §1
Rattus norvegicus [30] = test: In vivo biodistribution in rats after an intravenous injection at 15 min was determined in kidney; Expressed as percent dose/organ; type: ADME, organism-based; conditions: 0.25 h; procedure, shortened: as §1
Rattus norvegicus [31] = test: In vivo biodistribution in rats after an intravenous injection at 2 min was determined in kidney; Expressed as percent dose/organ; type: ADME, organism-based; procedure, shortened: as §1
Rattus norvegicus [32] = test: In vivo biodistribution in rats after an intravenous injection at 60 min was determined in thyroid; Expressed as percent dose/organ; type: ADME, organism-based, Thyroid gland; conditions: 1 h; procedure, shortened: as §1
Rattus norvegicus [33] = test: In vivo biodistribution in rats after an intravenous injection at 15 min was determined in spleen; Expressed as percent dose/organ; type: ADME, organism-based; conditions: 0.25 h; procedure, shortened: as §1
Rattus norvegicus [34] = test: In vivo biodistribution in rats after an intravenous injection at 60 min was determined in heart; Expressed as percent dose/organ; type: ADME, organism-based; conditions: 1 h; procedure, shortened: as §1
D(1A) dopamine receptor [35] = target: T1, D(1A) dopamine receptor; test: (§4) In vitro binding affinity to the rat striatal homogenate.
Rattus norvegicus [36] = species on record: Rattus norvegicus; test: as §4; procedure, shortened: as §2
D(1A) dopamine receptor [37] = target: T1, D(1A) dopamine receptor; test: In vitro binding affinity towards Dopamine receptor D1 by displacing [125I]FISCH radioligand in rat striatal homogenate
Procedure, shortened: (§5)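 Assay buffer 50 mM Tris pH 7.4 with NaCl, KCl, CaCl2 and MgCl2, 40-60 μg protein. Incubated 20 min at 37 °C with stirring, then vacuum-filtered on GF/B filters pretreated with 0.2% protamine sulfate and washed with cold Tris.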

D(1A) dopamine receptor [38] = target: T1, D(1A) dopamine receptor; test: In vitro binding affinity towards dDopamine receptor D1 by displacing [125I]FISCH radioligand in rat striatal homogenate
Procedure, shortened: as §5, with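 “Competition against 0.15-0.30 nM [125I]FISCH on rat striatal membranes, each competitor at 7-11 concentrations. Assay” for “Assay”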

SMILES: CN1CCc2cc(Cl)c(O)cc2C(c2ccc([125I])cc2)C1 (stereo not given)
Biodistribution (Rattus norvegicus [1]): 1.4% | Biodistribution (Rattus norvegicus [2]): 34.22% | Biodistribution (Rattus norvegicus [3]): 0.55% | Biodistribution (Rattus norvegicus [4]): 1.83% | Biodistribution (Rattus norvegicus [5]): 2.79% | Biodistribution (Rattus norvegicus [6]): 12.32% | Biodistribution (Rattus norvegicus [7]): 17.1% | Biodistribution (Rattus norvegicus [8]): 2.28% | Biodistribution (Rattus norvegicus [9]): 19.07% | Biodistribution (Rattus norvegicus [10]): 2.27% | Kd (D(1A) dopamine receptor [11]): 1.43 nM | Ratio (Rattus norvegicus [12]): 3.08% | Biodistribution (Rattus norvegicus [13]): 14.72% | Biodistribution (Rattus norvegicus [14]): 9.25% | Biodistribution (Rattus norvegicus [15]): 2.73% | Biodistribution (Rattus norvegicus [16]): 0.11% | Biodistribution (Rattus norvegicus [17]): 9.62% | Biodistribution (Rattus norvegicus [18]): 0.06% | Biodistribution (Rattus norvegicus [19]): 35.68% | Biodistribution (Rattus norvegicus [20]): 0.38% | Ratio (Rattus norvegicus [21]): 6.19% | Biodistribution (Rattus norvegicus [22]): 8.55% | Biodistribution (Rattus norvegicus [23]): 1.97% | Biodistribution (Rattus norvegicus [24]): 1.31% | Biodistribution (Rattus norvegicus [25]): 3.46% | Biodistribution (Rattus norvegicus [26]): 7.43% | Ratio (Rattus norvegicus [27]): 7.35% | Biodistribution (Rattus norvegicus [28]): 1.47% | Biodistribution (Rattus norvegicus [29]): 0.67% | Biodistribution (Rattus norvegicus [30]): 2.09% | Biodistribution (Rattus norvegicus [31]): 5.98% | Biodistribution (Rattus norvegicus [32]): 0.04% | Biodistribution (Rattus norvegicus [33]): 0.56% | Biodistribution (Rattus norvegicus [34]): 0.18%

SMILES: CN1CCc2cc(Cl)c(O)cc2C(c2ccc(I)cc2)C1 (racemic)
Ki (D(1A) dopamine receptor [37]): 1.71 nM

SMILES: O=C(c1ccc(F)cc1)C1CCN(CCn2c(=O)[nH]c3ccccc3c2=O)CC1 [KETANSERIN]
Ki (D(1A) dopamine receptor [38]): > 3000 nM

Further lines, results first:

Kd (D(1A) dopamine receptor [35]): 197 nM
SMILES: CN1CCc2ccc(O)cc2[C@@H](c2ccccc2)C1

Kd (Rattus norvegicus [36]): 0.7 nM | Ki (D(1A) dopamine receptor [37]): 13.4 nM
SMILES: CN1CCc2cc(I)c(O)cc2[C@@H](c2ccccc2)C1 (racemic)

Kd (Rattus norvegicus [36]): 0.36 nM
SMILES: CN1CCc2cc(Cl)c(O)cc2[C@@H](c2ccccc2)C1 [SCH-23390]
